Laboratory results published in ChEMBL document CHEMBL4014298, “Discovery of a series of 8-(1-phenylpyrrolidin-2-yl)-6-carboxamide-2-morpholino-4H-chromen-4-one as PI3Kβ/δ inhibitors for the treatment of PTEN-deficient tumours” (Bioorg Med Chem Lett, 2017).
Activity calls are given as the source filed them. No cut-off for these calls is given here.

Columns and labels:
[1] = biological target: Phosphatidylinositol 4,5-bisphosphate 3-kinase catalytic subunit alpha isoform (Homo sapiens, UniProt P42336); assay: Inhibition of recombinant human PI3Kalpha using PIP2 as substrate preincubated for 20 mins followed by substrate addition measured after 80 mins in presence of ATP by Kinase Glo luminescence assay
[2] = biological target: Phosphatidylinositol 4,5-bisphosphate 3-kinase catalytic subunit alpha isoform (Homo sapiens, UniProt P42336, E545K); assay: Inhibition of human PI3Kalpha (2 to 1068 residues)/p85 (1 to 724 residues) E545K mutant by ADP Glo HTS assay
In short: (§1)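 Lipid kinase selectivity assessed in a 15-kinase panel (Dundee University lipid kinase panel), IC50 determined.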

[3] = Apparent permeability across apical to basolateral side in human Caco2 cells; details: Caco-2
Sphingosine kinase 1 = Sphingosine kinase 1 (Homo sapiens, UniProt Q9NYA1); assay: Inhibition of human SphK1 (1 to 384 residues) by ATP-Glo HTS assay; in short: as §1
[4] = biological target: Phosphatidylinositol 4,5-bisphosphate 3-kinase catalytic subunit gamma isoform (Homo sapiens, UniProt P48736); assay: Inhibition of human PI3Kgamma (2 to 1102 residues) by ADP Glo HTS assay; in short: as §1
[5] = Oral bioavailability in mouse blood at 30 umol/kg; format: ADME, organism-based
[6] = biological target: Voltage-gated inwardly rectifying potassium channel KCNH2 (Homo sapiens, UniProt Q12809); assay: Inhibition of human ERG
[7] = biological target: Serine/threonine-protein kinase mTOR (Homo sapiens, UniProt P42345); assay: Inhibition of mTOR (unknown origin)
[8] = Clearance in dog blood at 4 umol/kg, iv or 10 umol/kg, po; format: ADME, organism-based, Canis lupus familiaris
Mus musculus = assay: In vivo inhibition of AKT phosphorylation at Ser473 in nude mouse xenografted with PTEN-deficient human PC3 cells at 100 mg/kg, po administered as single dose measured after 30 mins to 8 hrs; format: functional, organism-based
In short: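 Single oral dose (100 or 30 mg/kg) to nude mice carrying PTEN-deficient PC3 prostate xenografts; tumour AKT Ser473 phosphorylation measured at 30 min, 2 h and 8 h, with free plasma concentration determined at same time points.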

[9] = biological target: T1, Phosphatidylinositol 4,5-bisphosphate 3-kinase catalytic subunit delta isoform (Homo sapiens, UniProt O00329); assay: Inhibition of recombinant human PI3Kdelta using PIP2 as substrate preincubated for 20 mins followed by substrate addition measured after 80 mins in presence of ATP by Kinase Glo luminescence assay
T1 sequence (O00329 whole entry): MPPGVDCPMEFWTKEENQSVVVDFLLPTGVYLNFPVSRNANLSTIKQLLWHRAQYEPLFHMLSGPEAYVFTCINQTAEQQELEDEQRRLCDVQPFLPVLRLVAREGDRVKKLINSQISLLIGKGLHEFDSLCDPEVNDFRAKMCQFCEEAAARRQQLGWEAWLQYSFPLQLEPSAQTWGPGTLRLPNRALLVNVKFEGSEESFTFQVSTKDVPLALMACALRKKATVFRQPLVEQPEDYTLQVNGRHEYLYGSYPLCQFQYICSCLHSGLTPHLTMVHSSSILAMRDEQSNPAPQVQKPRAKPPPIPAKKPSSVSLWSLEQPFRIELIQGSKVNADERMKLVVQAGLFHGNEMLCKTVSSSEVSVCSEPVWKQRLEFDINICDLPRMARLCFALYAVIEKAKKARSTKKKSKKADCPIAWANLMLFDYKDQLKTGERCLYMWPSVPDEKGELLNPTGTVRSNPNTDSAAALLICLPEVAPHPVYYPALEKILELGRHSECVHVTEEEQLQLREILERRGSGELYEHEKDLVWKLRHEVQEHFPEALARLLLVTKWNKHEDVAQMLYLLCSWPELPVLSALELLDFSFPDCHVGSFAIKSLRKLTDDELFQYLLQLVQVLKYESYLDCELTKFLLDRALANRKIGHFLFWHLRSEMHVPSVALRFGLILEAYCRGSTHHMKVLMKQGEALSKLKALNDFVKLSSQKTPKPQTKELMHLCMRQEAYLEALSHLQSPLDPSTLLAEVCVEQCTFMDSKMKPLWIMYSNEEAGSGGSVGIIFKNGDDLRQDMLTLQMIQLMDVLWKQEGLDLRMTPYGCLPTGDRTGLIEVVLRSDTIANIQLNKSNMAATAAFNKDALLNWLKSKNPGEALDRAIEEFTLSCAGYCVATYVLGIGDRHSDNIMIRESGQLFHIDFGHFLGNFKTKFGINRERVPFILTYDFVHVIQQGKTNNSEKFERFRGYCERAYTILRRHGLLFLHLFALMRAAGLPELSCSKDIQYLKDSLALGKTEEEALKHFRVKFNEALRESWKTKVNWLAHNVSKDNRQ

[10] = Fraction unbound in mouse plasma; format: ADME, cell-free
In short: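 Plasma protein binding in mouse, dog or human plasma, reported as fraction unbound (%).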

[11] = biological target: MAP/microtubule affinity-regulating kinase 4 (Homo sapiens) (UniProt Q96L34); assay: Inhibition of human MARK4 (2 to 752 residues) at 1 uM after 5 mins in presence of [33P]ATP by filter binding assay relative to control
[12] = biological target: T2, Phosphatidylinositol 4,5-bisphosphate 3-kinase catalytic subunit beta isoform (Homo sapiens, UniProt P42338); assay: Inhibition of PI3Kbeta in PTEN-deficient human MDA-MB-468 cells assessed as decrease in AKT phosphorylation at Ser473 measured after 2 hrs
[13] = Intrinsic clearance in dog hepatocytes assessed per million cells; format: ADME, cell-based, Canis lupus familiaris, Hepatocyte; details: read-out: CLH
In short: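 Intrinsic clearance measured in mouse or dog hepatocytes, expressed as CL_int in […].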

[14] = biological target: T2, Phosphatidylinositol 4,5-bisphosphate 3-kinase catalytic subunit beta isoform; assay: Inhibition of recombinant human PI3Kbeta using PIP2 as substrate preincubated for 20 mins followed by substrate addition measured after 80 mins in presence of ATP by Kinase Glo luminescence assay
[15] = biological target: Phosphatidylinositol 4,5-bisphosphate 3-kinase catalytic subunit gamma isoform (Mus musculus, UniProt Q9JHG7); assay: Inhibition of PI3Kgamma in mouse RAW264 cells assessed as decrease in AKT phosphorylation at Ser473; format: cell-based
In short: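 Mouse monocytic RAW264 cells; inhibition of AKT Ser473 phosphorylation measured; single determination (n=1).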

[16] = biological target: Diacylglycerol kinase zeta (Homo sapiens, UniProt Q13574); assay: Inhibition of human DGKzeta (1 to 929 residues) by ADP Glo HTS assay; in short: as §1
Cytochrome P450 2C9 = Cytochrome P450 2C9 (Homo sapiens, UniProt P11712); assay: Inhibition of CYP2C9 (unknown origin); format: ADME
[17] = biological target: Phosphatidylinositol 3-kinase regulatory subunit beta (Homo sapiens, UniProt O00459); assay: Inhibition of human PI3K p85beta (1 to 724 residues) by ADP Glo HTS assay; in short: as §1
[18] = biological target: MAP kinase-interacting serine/threonine-protein kinase 1 (Homo sapiens) (UniProt Q9BUB5); assay: Inhibition of human MNK1 (2 to 424 residues) at 1 uM after 5 mins in presence of [33P]ATP by filter binding assay relative to control
[19] = biological target: Diacylglycerol kinase gamma (Homo sapiens, UniProt P49619); assay: Inhibition of human DGKgamma (1 to 752 residues) by ADP Glo HTS assay; in short: as §1
[20] = Lipophilicity, log D of the compound at pH 7.4; details: buffer

T2 sequence (P42338 whole entry, canonical isoform): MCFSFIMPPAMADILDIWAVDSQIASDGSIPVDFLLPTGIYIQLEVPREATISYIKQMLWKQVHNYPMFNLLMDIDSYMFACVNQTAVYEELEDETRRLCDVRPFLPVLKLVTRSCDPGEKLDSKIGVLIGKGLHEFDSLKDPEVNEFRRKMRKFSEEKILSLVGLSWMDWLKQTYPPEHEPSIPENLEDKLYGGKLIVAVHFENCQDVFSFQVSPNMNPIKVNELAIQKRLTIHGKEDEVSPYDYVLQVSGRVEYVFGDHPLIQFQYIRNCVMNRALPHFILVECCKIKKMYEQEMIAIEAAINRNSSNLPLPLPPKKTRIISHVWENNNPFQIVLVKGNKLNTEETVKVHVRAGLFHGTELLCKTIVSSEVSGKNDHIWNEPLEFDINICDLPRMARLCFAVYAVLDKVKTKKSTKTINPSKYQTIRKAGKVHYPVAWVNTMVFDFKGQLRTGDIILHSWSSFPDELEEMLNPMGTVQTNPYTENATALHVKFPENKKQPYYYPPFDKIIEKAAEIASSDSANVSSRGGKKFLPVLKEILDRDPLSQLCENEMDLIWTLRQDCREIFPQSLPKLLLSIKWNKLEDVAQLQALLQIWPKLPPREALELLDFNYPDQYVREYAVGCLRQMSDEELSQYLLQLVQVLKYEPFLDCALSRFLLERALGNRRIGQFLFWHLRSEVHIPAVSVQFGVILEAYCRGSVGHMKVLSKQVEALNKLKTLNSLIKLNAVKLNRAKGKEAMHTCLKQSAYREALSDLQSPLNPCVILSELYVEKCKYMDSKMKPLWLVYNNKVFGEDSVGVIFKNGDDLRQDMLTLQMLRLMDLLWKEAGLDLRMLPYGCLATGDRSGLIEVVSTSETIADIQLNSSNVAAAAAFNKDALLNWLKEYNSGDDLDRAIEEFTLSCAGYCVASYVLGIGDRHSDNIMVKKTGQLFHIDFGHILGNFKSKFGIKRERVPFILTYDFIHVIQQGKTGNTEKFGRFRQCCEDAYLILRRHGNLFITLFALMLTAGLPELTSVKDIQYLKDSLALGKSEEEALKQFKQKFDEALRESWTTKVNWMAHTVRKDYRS
Chain of Phosphatidylinositol 3-kinase regulatory subunit beta (O00459 whole entry, the tested form may be a part): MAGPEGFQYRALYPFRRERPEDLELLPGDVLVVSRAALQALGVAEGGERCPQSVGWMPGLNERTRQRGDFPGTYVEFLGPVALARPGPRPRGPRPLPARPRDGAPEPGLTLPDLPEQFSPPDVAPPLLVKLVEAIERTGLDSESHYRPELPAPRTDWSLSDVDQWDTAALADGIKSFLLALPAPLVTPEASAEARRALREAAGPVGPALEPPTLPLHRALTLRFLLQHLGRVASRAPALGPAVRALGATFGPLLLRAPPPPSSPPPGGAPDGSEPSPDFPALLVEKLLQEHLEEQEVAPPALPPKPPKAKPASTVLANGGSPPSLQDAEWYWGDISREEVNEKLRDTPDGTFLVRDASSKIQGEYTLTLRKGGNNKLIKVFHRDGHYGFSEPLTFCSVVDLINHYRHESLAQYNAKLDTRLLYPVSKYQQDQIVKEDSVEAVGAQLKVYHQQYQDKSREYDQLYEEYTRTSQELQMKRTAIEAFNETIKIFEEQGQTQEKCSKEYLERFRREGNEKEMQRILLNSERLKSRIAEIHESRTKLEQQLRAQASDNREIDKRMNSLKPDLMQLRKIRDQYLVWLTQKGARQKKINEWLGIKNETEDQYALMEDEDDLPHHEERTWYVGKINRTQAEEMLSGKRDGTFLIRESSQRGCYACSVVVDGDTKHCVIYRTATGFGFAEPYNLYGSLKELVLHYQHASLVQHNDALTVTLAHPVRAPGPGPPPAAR
Chain of MAP kinase-interacting serine/threonine-protein kinase 1 (Homo sapiens) (Q9BUB5 whole entry, looked up, the tested form may be a part): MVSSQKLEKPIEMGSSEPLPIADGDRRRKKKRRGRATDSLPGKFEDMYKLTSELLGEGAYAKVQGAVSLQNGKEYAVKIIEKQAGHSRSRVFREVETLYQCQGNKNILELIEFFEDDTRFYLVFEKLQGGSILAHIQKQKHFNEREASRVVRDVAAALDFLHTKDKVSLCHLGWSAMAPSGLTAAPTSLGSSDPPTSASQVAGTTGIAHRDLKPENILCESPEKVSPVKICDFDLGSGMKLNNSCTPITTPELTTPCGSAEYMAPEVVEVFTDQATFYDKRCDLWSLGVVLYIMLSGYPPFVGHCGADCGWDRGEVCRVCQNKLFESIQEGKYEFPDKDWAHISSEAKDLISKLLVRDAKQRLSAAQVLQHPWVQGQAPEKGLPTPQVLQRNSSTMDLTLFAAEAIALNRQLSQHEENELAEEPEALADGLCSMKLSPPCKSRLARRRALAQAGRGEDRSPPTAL
Chain of Phosphatidylinositol 4,5-bisphosphate 3-kinase catalytic subunit gamma isoform (Homo sapiens, UniProt P48736) (P48736 whole entry, the tested form may be a part, canonical isoform): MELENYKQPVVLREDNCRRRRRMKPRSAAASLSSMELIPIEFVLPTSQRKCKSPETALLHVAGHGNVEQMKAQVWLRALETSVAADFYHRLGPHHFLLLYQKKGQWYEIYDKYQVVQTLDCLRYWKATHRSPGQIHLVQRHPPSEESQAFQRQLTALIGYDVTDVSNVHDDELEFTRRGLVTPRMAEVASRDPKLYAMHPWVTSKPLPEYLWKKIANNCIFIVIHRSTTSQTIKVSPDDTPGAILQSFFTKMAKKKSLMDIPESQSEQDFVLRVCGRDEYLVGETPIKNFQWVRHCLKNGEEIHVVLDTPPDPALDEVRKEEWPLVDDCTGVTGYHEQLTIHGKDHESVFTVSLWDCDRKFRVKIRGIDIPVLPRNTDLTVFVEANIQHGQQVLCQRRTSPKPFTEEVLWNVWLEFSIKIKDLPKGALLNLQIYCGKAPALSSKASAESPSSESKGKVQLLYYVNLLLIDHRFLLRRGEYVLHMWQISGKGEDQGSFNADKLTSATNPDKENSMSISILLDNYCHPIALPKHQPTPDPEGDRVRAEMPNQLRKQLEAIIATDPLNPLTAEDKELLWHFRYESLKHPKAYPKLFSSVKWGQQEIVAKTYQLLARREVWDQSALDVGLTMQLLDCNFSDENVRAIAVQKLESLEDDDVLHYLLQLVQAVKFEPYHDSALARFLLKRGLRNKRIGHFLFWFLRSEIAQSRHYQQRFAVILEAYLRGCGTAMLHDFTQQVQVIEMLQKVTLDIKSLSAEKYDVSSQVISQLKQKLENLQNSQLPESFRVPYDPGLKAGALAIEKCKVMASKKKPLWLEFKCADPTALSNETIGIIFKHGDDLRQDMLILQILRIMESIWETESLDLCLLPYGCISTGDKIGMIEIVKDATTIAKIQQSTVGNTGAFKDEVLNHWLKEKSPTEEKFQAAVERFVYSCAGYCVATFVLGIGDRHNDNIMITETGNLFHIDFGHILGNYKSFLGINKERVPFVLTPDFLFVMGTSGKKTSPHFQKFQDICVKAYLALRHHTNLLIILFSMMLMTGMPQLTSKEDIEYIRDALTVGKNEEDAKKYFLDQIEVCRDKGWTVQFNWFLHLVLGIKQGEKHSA
Chain of Sphingosine kinase 1 (Q9NYA1 whole entry, the tested form may be a part, canonical isoform): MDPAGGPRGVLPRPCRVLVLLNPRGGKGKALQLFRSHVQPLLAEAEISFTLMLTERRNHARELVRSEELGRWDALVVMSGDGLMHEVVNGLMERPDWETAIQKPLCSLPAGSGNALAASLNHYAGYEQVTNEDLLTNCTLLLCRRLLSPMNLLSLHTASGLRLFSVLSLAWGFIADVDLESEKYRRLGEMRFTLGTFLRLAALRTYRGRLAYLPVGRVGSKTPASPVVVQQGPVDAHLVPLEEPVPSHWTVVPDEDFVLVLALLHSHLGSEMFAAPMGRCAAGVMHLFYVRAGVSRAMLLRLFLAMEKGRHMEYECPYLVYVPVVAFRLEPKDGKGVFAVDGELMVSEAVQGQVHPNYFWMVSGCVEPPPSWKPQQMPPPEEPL
Chain of Diacylglycerol kinase zeta (Q13574 whole entry, the tested form may be a part): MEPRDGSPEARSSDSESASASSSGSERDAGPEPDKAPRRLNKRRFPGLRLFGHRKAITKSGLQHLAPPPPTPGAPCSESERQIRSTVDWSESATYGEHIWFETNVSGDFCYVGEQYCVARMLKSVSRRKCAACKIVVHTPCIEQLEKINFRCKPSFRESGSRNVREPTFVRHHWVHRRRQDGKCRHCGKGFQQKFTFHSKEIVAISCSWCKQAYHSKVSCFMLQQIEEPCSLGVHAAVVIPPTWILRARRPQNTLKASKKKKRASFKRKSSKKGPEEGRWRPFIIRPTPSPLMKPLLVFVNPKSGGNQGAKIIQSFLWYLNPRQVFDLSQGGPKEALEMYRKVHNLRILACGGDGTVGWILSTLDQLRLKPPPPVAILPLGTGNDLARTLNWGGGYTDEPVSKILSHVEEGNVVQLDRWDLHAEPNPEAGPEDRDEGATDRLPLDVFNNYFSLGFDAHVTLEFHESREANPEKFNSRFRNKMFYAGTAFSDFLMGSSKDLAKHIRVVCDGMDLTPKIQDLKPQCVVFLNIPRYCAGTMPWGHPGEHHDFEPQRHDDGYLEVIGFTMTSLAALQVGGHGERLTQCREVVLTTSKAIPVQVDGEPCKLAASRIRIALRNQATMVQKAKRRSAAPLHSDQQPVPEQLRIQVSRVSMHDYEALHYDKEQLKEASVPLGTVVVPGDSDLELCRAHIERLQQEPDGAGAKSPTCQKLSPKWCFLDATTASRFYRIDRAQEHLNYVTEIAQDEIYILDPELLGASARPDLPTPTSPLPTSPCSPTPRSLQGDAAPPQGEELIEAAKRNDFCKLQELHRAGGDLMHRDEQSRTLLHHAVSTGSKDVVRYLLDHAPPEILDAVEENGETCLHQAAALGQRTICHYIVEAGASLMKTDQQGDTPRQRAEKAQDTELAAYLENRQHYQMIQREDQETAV

- IC50 [1]: 0.013 µM
- IC50 [2]: > 50 µM
- Papp A→B [3]: 18 ×10⁻⁶ cm/s
- IC50 (Sphingosine kinase 1): 29 µM
- IC50 [4]: > 50 µM
- bioavailability [5]: 26%
- IC50 [7]: 42 µM
- clearance [8]: 23 mL/min/kg
- IC50 [9]: 0.0086 µM
- fraction unbound [10]: 0.19
- inhibition [11]: 32%
- IC50 [12]: 0.0011 µM
- hepatocyte CLint [13]: 23 µL/min/1e6 cells
- IC50 [14]: 0.0071 µM
- IC50 [15]: 1.5 µM
- IC50 [16]: > 50 µM
- IC50 (Cytochrome P450 2C9): > 30 µM
- IC50 [17]: > 50 µM
- inhibition [18]: 36%
- IC50 [19]: > 50 µM
- logD [20]: 2.5
Structure (SMILES): O=C(c1cc([C@H]2CCCN2c2cc(F)cc(F)c2)c2oc(N3CCOCC3)cc(=O)c2c1)N1CCOCC1
- IC50 [6]: 45 µM
- inhibition (Mus musculus): Active
